Test results from ChEMBL document CHEMBL1154369, “Betulin-derived compounds as inhibitors of alphavirus replication” (J Nat Prod, 2009).

Tests used:
[1] = Cytotoxicity against human HuH7 cells assessed as cell viability at 50 uM after 24 hrs
Semliki Forest virus [2] = assay: Antiviral activity against SFV infected in BHK cells assessed as surviving virus fraction at 50 uM after 14 hrs by luciferase reporter gene assay; type: functional; set-up: scale not given here
[3] = Cytotoxicity against human HuH7 cells assessed as cell viability at 500 uM after 24 hrs; type: cell-based, Huh-7; details: read-out: Activity
In short: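 Huh-7 human hepatocellular carcinoma cells exposed 24 h to derivative at 500 µM in an extended cytotoxicity analysis. Viability measured as intracellular ATP content and reported as surviving fraction.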

Semliki Forest virus [4] = assay: Antiviral activity against SFV infected in BHK cells after 14 hrs by luciferase reporter gene assay; type: functional, organism-based
In short: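 SFV-Rluc reporter virus from infectious cDNA clone; BHK-21 cells infected at low multiplicity (0.001 PFU/cell) and incubated 14 h, spanning over 2 infectious cycles. Serial dilutions of each derivative tested. Luciferase read-out as surviving virus fraction. IC50 from a sigmoidal dose-response fit; means ± SD, n = 6. 3′-Amino-3′-deoxyadenosine (20 µM) served as screen positive control.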

Molecule `CC(C)[C@@]12CC[C@]3(COC(=O)c4ccccc4)CC[C@]4(C)C(=C31)[C@H](C[C@@H]1[C@@]3(C)CC[C@H](OC(=O)c5ccccc5)C(C)(C)[C@@H]3CC[C@]14C)n1c(=O)n(C)c(=O)n12` has a viability at 24 h, 50 µM [1] of 108% and an Activity (Semliki Forest virus [2]) of 22%.

`C=C(C)[C@@H]1CC[C@]2(C(=O)OC)CC[C@]3(C)[C@H](CC[C@@H]4[C@@]5(C)CCC(=O)C(C)(C)[C@@H]5CC[C@]43C)[C@@H]12` [METHYL BETULONATE] gave a viability at 24 h, 50 µM [1] of 83% and an Activity (Semliki Forest virus [2]) of 71%.

`CC(C)[C@@]12CC[C@]3(COC(=O)C4CCCCC4)CC[C@]4(C)C(=C31)[C@H](C[C@@H]1[C@@]3(C)CC[C@H](OC(=O)C5CCCCC5)C(C)(C)[C@@H]3CC[C@]14C)n1c(=O)n(C)c(=O)n12` gave a viability at 24 h, 50 µM [1] of 97% and an Activity (Semliki Forest virus [2]) of 44%.

With `CC(C)[C@@]12CC[C@]3(CO)CC[C@]4(C)C(=C31)[C@H](C[C@@H]1[C@@]3(C)CC[C@H](O)C(C)(C)[C@@H]3CC[C@]14C)n1c(=O)n(-c3ccccc3)c(=O)n12` the viability at 24 h, 50 µM [1] was 85% and the Activity (Semliki Forest virus [2]) was 73%.

For `C=C(C)[C@@H]1CC[C@]2(C(=O)N[C@@H](CC(=O)OC)C(=O)OC)CC[C@]3(C)[C@H](CC[C@@H]4[C@@]5(C)CCC(=O)C(C)(C)[C@@H]5CC[C@]43C)[C@@H]12`, the viability at 24 h, 50 µM [1] was 30% and the Activity (Semliki Forest virus [2]) was 40%.

`CC(=O)OC[C@]12CC[C@]3(C(C)C)O[C@]13[C@H]1CC[C@@H]3[C@@]4(C)CC[C@H](OC(C)=O)C(C)(C)[C@@H]4CC[C@@]3(C)[C@]1(C)CC2` gave a viability at 24 h, 50 µM [1] of 92%, an Activity (Semliki Forest virus [2]) of 16% and a viability at 24 h, 500 µM [3] greater than 80%. The IC50 (Semliki Forest virus [4]; read-out: IC50) was 13.3 µM and the IC50 (Semliki Forest virus [4]; read-out: pIC50 (converted)) was 11.5 µM.

With `CC(C)C(=O)OC[C@]12CC[C@]3(C(C)C)C1=C1[C@H](C[C@@H]4[C@@]5(C)CC[C@H](OC(=O)C(C)C)C(C)(C)[C@@H]5CC[C@@]4(C)[C@]1(C)CC2)n1c(=O)n(C)c(=O)n13` the viability at 24 h, 50 µM [1] was 106%, the Activity (Semliki Forest virus [2]) was 24% and the viability at 24 h, 500 µM [3] was greater than 80%.

With `CC(C)[C@@]12CC[C@]3(COC(=O)C4CCCCC4)CC[C@]4(C)C(=C31)[C@H](C[C@@H]1[C@@]3(C)CC[C@H](OC(=O)C5CCCCC5)C(C)(C)[C@@H]3CC[C@]14C)n1c(=O)n(C(C)(C)C)c(=O)n12` the viability at 24 h, 50 µM [1] was 83% and the Activity (Semliki Forest virus [2]) was 40%.

`C=C(C)[C@@H]1CC[C@]2(COC(=O)CBr)CC[C@]3(C)[C@H](CC[C@@H]4[C@@]5(C)CC[C@H](O)C(C)(C)[C@@H]5CC[C@]43C)[C@@H]12` showed a viability at 24 h, 50 µM [1] of 11% and an Activity (Semliki Forest virus [2]) of 125%.

For `C=C(C)[C@@H]1CC[C@]2(COC(C)=O)CC[C@]3(C)[C@H](CC[C@@H]4[C@@]5(C)CC=CC(C)(C)[C@@H]5CC[C@]43C)[C@@H]12`, the viability at 24 h, 50 µM [1] was 95% and the Activity (Semliki Forest virus [2]) was 98%.

Molecule `CC(C)[C@@H]1CC[C@]2(C(=O)O)CC[C@]3(C)[C@H](CC[C@@H]4[C@@]5(C)CCC(=O)C(C)(C)[C@@H]5CC[C@]43C)[C@@H]12` [DIHYDROBETULONIC ACID] has a viability at 24 h, 50 µM [1] of 102%, an Activity (Semliki Forest virus [2]) of 14% and a viability at 24 h, 500 µM [3] greater than 80%. It also gave an IC50 (Semliki Forest virus [4]; read-out: IC50) of 30.6 µM and an IC50 (Semliki Forest virus [4]; read-out: pIC50 (converted)) of 30.2 µM.

`C=C(C)[C@@H]1CC[C@]2(COC(=O)c3ccccc3NC(C)=O)CC[C@]3(C)[C@H](CC[C@@H]4[C@@]5(C)CC[C@H](O)C(C)(C)[C@@H]5CC[C@]43C)[C@@H]12` gave a viability at 24 h, 50 µM [1] of 94% and an Activity (Semliki Forest virus [2]) of 82%.

Molecule `COc1cccc(-n2c(=O)n3n(c2=O)[C@]2(C(C)C)CC[C@]4(COC(C)=O)CC[C@]5(C)C(=C42)[C@@H]3C[C@@H]2[C@@]3(C)CC[C@H](OC(C)=O)C(C)(C)[C@@H]3CC[C@]25C)c1` has a viability at 24 h, 50 µM [1] of 93% and an Activity (Semliki Forest virus [2]) of 121%.

For `C=C(C)[C@@H]1CC[C@]2(CO)CC[C@]3(C)[C@H](CC[C@@H]4[C@@]5(C)CC=CC(C)(C)[C@@H]5CC[C@]43C)[C@@H]12`, the viability at 24 h, 50 µM [1] was 85% and the Activity (Semliki Forest virus [2]) was 121%.

Work on `CCCC(=O)OC[C@]12CC[C@]3(C(C)C)C1=C1[C@H](C[C@@H]4[C@@]5(C)CC[C@H](OC(=O)CCC)C(C)(C)[C@@H]5CC[C@@]4(C)[C@]1(C)CC2)n1c(=O)n(C)c(=O)n13` yielded a viability at 24 h, 50 µM [1] of 93%, an Activity (Semliki Forest virus [2]) of 18% and an IC50 (Semliki Forest virus [4]; read-out: IC50) of 30.1 µM. For the same molecule, the IC50 (Semliki Forest virus [4]; read-out: pIC50 (converted)) was 30.2 µM.

In the case of `C=C(C)[C@@H]1CC[C@]2(COC(=O)COc3cc(C(C)C)ccc3C)CC[C@]3(C)[C@H](CC[C@@H]4[C@@]5(C)CC[C@H](O)C(C)(C)[C@@H]5CC[C@]43C)[C@@H]12`, the viability at 24 h, 50 µM [1] is reported as 103% and the Activity (Semliki Forest virus [2]) is reported as 80%.

With `C=C(C)[C@@H]1CC[C@]2(C=O)CC[C@]3(C)[C@H](CC[C@@H]4[C@@]5(C)CC[C@H](O)C(C)(C)[C@@H]5CC[C@]43C)[C@@H]12` [BETULINALDEHYDE] the viability at 24 h, 50 µM [1] was 0% and the Activity (Semliki Forest virus [2]) was 1%.

`C=C(C)[C@@H]1CC[C@]2(COC(=O)/C=C/c3ccccc3)CC[C@]3(C)[C@H](CC[C@@H]4[C@@]5(C)CC[C@H](O)C(C)(C)[C@@H]5CC[C@]43C)[C@@H]12` gave a viability at 24 h, 50 µM [1] of 96% and an Activity (Semliki Forest virus [2]) of 111%.

`CC(=O)OC[C@]12CC[C@]3(C(C)C)C1=C1[C@H](C[C@@H]4[C@@]5(C)CC[C@H](OC(C)=O)C(C)(C)[C@@H]5CC[C@@]4(C)[C@]1(C)CC2)n1c(=O)n(-c2ccc4c(c2)CCC4)c(=O)n13` gave a viability at 24 h, 50 µM [1] of 93% and an Activity (Semliki Forest virus [2]) of 81%.

`C=C(C)[C@@H]1CC[C@]2(/C=N/O)CC[C@]3(C)[C@H](CC[C@@H]4[C@@]5(C)CC[C@H](O)C(C)(C)[C@@H]5CC[C@]43C)[C@@H]12` showed a viability at 24 h, 50 µM [1] of 82% and an Activity (Semliki Forest virus [2]) of 55%.

With `C=C(C)[C@@H]1CC[C@]2(COC(C)=O)CC[C@]3(C)[C@H](CC[C@@H]4[C@@]5(C)CC[C@H](OC(C)=O)C(C)(C)[C@@H]5CC[C@]43C)[C@@H]12` [BETULIN DIACETATE] the viability at 24 h, 50 µM [1] was 97%, the Activity (Semliki Forest virus [2]) was 21% and the IC50 (Semliki Forest virus [4]; read-out: IC50) was 9.1 µM. For the same molecule, the IC50 (Semliki Forest virus [4]; read-out: pIC50 (converted)) was 9.12 µM.

`C=C(C)[C@@H]1CC[C@]2(C(=O)OC)CC[C@]3(C)[C@H](CC[C@@H]4[C@@]5(C)CC[C@H](O)C(C)(C)[C@@H]5CC[C@]43C)[C@@H]12` [METHYL BETULINATE] showed a viability at 24 h, 50 µM [1] of 1% and an Activity (Semliki Forest virus [2]) of 68%.

With `CCn1c(=O)n2n(c1=O)[C@]1(C(C)C)CC[C@]3(COC(C)=O)CC[C@]4(C)C(=C31)[C@@H]2C[C@@H]1[C@@]2(C)CC[C@H](OC(C)=O)C(C)(C)[C@@H]2CC[C@]14C` the viability at 24 h, 50 µM [1] was 40% and the Activity (Semliki Forest virus [2]) was 24%.

Work on `CC(C)[C@@]12CC[C@]3(COC(=O)c4ccccc4)CC[C@]4(C)C(=C31)[C@H](C[C@@H]1[C@@]3(C)CC[C@H](OC(=O)c5ccccc5)C(C)(C)[C@@H]3CC[C@]14C)n1c(=O)n(-c3ccccc3)c(=O)n12` yielded a viability at 24 h, 50 µM [1] of 88% and an Activity (Semliki Forest virus [2]) of 50%.

In the case of `CC(=O)OC[C@]12CC[C@]3(C(C)C)C1=C1[C@H](C[C@@H]4[C@@]5(C)CC[C@H](OC(C)=O)C(C)(C)[C@@H]5CC[C@@]4(C)[C@]1(C)CC2)n1c(=O)n(-c2ccc(F)cc2)c(=O)n13`, the viability at 24 h, 50 µM [1] is reported as 95% and the Activity (Semliki Forest virus [2]) is reported as 64%.

Work on `C=C(C)[C@@H]1CC[C@]2(C(=O)Oc3ccc(C=O)cc3OC)CC[C@]3(C)[C@H](CC[C@@H]4[C@@]5(C)CCC(=O)C(C)(C)C5CC[C@]43C)[C@@H]12` (some centres undefined) [VANILLINYL BETULONATE] yielded a viability at 24 h, 50 µM [1] of 89% and an Activity (Semliki Forest virus [2]) of 43%.

Molecule `C=C(C)[C@@H]1CC[C@]2(C#N)CC[C@]3(C)[C@H](CC[C@@H]4[C@@]5(C)CC/C(=N\OC(C)=O)C(C)(C)[C@@H]5CC[C@]43C)[C@@H]12` has a viability at 24 h, 50 µM [1] of 85% and an Activity (Semliki Forest virus [2]) of 73%.

Molecule `C=C(C)[C@@H]1CC[C@]2(COC(=O)c3cccnc3)CC[C@]3(C)[C@H](CC[C@@H]4[C@@]5(C)CC[C@H](O)C(C)(C)[C@@H]5CC[C@]43C)[C@@H]12` has a viability at 24 h, 50 µM [1] of 94% and an Activity (Semliki Forest virus [2]) of 43%.

In the case of `CCC(=O)OC[C@]12CC[C@]3(C(C)C)C1=C1[C@H](C[C@@H]4[C@@]5(C)CC[C@H](OC(=O)CC)C(C)(C)[C@@H]5CC[C@@]4(C)[C@]1(C)CC2)n1c(=O)n(C)c(=O)n13`, the viability at 24 h, 50 µM [1] is reported as 75% and the Activity (Semliki Forest virus [2]) is reported as 21%.

Molecule `C=C(C)[C@@H]1CC[C@]2(COC(=O)CCC(C)=O)CC[C@]3(C)[C@H](CC[C@@H]4[C@@]5(C)CC[C@H](OC(=O)CCC(C)=O)C(C)(C)[C@@H]5CC[C@]43C)[C@@H]12` has a viability at 24 h, 50 µM [1] of 109% and an Activity (Semliki Forest virus [2]) of 74%.

For `C=C(C)[C@@H]1CC[C@]2(/C=N/O)CC[C@]3(C)[C@H](CC[C@@H]4[C@@]5(C)CC/C(=N\O)C(C)(C)[C@@H]5CC[C@]43C)[C@@H]12` [BETULIN-3,28-DIOXIME], the viability at 24 h, 50 µM [1] was 80% and the Activity (Semliki Forest virus [2]) was 121%.

Work on `C=C(C)[C@@H]1CC[C@]2(C#N)CC[C@]3(C)[C@H](CC[C@@H]4[C@@]5(C)CC[C@H](OC(C)=O)C(C)(C)[C@@H]5CC[C@]43C)[C@@H]12` yielded a viability at 24 h, 50 µM [1] of 69% and an Activity (Semliki Forest virus [2]) of 60%.

`C=C(C)[C@@H]1CC[C@]2(COS(C)(=O)=O)CC[C@]3(C)[C@H](CC[C@@H]4[C@@]5(C)CC[C@H](OC(C)=O)C(C)(C)[C@@H]5CC[C@]43C)[C@@H]12` gave a viability at 24 h, 50 µM [1] of 99% and an Activity (Semliki Forest virus [2]) of 46%.

For `C=C(C)[C@@H]1CC[C@]2(COC(=O)C3C(C=C(C)C)C3(C)C)CC[C@]3(C)[C@H](CC[C@@H]4[C@@]5(C)CC[C@H](O)C(C)(C)[C@@H]5CC[C@]43C)[C@@H]12` (some centres undefined), the viability at 24 h, 50 µM [1] was 90% and the Activity (Semliki Forest virus [2]) was 95%.
